The species entered for series [1] is Homo sapiens. Description: Selectivity ratio of Ki for human D2 receptor to Ki for human D3 receptor. Summed up:
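Selectivity index is Ki(D2)/Ki(D3). Both Ki values come from [125I]IABN competition on membranes of HEK 293 cells stably expressing the human receptor. Incubation was 60 min at 37°C at pH 7.5, with Cheng–Prusoff correction.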

In series [2] the target is D(3) dopamine receptor (Homo sapiens, UniProt P35462). Description: Displacement of [125I]-IABN from human D3 receptor transfected in human HEK 293 cells by gamma-counting. Type of series: cell-based, HEK293. The method, boiled down:
(§1)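 Nonspecific binding defined with 20 µM (+)-butaclamol. Inhibitor spans 5 log units at two points per decade, in triplicate. Filtration and gamma counting. One-site IC50 converted to Ki by Cheng–Prusoff. At least three independent experiments.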
In general terms: In a radioligand displacement assay an active substance lowers the binding of a labelled ligand.

The target in series [3] is Sigma non-opioid intracellular receptor 1 (Cavia porcellus, UniProt Q60492). Description: Displacement of [3H]-pentazocine from guinea pig sigma1 receptor by liquid scintillation counting. Summed up: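 Guinea pig brain membranes (~300 µg protein) incubated with ~5 nM (+)-[3H]-pentazocine for 90 min at room temperature in Tris-HCl/NaCl/EDTA pH 7.4. […] Filtration and scintillation counting. IC50 taken from a one-site fit.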

The nature of series [4]: Partition coefficient, log P of the compound. Type of series: physicochemical. Particulars: octanol/water.
The target of series [5] is T1, D(4) dopamine receptor (Homo sapiens, UniProt P21917).
T1 sequence (P21917 whole entry): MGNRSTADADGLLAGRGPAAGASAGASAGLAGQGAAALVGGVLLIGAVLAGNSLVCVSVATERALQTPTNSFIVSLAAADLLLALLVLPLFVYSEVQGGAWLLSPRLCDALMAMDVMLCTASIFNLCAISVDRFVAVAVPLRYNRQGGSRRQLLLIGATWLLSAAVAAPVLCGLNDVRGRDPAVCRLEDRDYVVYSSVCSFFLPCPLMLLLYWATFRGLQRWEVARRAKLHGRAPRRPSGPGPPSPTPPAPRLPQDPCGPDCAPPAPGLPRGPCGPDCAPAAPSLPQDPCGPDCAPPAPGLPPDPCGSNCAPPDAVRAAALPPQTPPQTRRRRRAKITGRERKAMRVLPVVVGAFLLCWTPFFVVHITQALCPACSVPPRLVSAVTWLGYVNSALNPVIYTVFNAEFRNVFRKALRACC
Description: Binding affinity to human D4 receptor transfected in human HEK293 cells by gamma-counting. Type of series: cell-based. The method, boiled down: as §1

For series [6], the target named is D(2) dopamine receptor (Homo sapiens, UniProt P14416). Description: Displacement of [125I]-IABN from human D2 receptor transfected in human HEK 293 cells by gamma-counting. In kind it is cell-based, HEK293. Summed up:
as §1

D(2) dopamine receptor, sequence (P14416 whole entry): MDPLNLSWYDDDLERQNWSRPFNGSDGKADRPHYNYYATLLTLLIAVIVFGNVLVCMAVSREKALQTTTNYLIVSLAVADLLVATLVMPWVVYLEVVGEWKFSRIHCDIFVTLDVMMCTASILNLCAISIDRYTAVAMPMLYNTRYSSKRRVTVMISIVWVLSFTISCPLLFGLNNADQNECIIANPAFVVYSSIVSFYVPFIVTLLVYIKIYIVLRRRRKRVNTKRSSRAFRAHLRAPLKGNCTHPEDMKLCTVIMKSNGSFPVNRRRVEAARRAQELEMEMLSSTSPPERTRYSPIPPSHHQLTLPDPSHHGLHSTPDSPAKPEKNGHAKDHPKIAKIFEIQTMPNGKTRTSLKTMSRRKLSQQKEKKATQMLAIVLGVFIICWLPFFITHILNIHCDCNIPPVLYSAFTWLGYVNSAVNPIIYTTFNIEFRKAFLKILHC
Sigma non-opioid intracellular receptor 1, sequence (Q60492 whole entry): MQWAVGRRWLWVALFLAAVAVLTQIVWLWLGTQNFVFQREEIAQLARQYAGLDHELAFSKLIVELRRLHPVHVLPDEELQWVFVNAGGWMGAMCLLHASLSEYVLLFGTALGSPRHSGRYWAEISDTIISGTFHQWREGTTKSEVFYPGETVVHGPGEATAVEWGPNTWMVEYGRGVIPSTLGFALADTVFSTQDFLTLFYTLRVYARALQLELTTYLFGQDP
D(3) dopamine receptor, sequence (P35462 whole entry): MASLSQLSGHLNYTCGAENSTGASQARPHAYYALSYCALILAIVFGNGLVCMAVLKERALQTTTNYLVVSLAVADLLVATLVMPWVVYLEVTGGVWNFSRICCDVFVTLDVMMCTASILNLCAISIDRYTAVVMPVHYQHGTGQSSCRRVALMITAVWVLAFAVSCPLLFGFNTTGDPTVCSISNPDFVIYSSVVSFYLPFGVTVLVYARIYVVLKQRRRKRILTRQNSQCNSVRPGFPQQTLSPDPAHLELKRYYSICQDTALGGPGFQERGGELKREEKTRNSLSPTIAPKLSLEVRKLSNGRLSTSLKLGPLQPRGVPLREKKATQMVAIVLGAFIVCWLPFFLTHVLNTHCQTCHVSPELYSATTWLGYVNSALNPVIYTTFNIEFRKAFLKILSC

On to `O=C(NC/C=C/CN1CCN(c2ccccc2OCCF)CC1)c1ccc(-c2ccsc2)cc1`, for which the Ratio Ki in series [1] was found to be 64. Also, the Ki in series [2] came out at 1.1 nM; in series [3], 7780 nM; in series [5], 182 nM; in series [6], 70.5 nM. Further, the logP in series [4] is 4.74.
Regarding `COc1ccccc1N1CCN(C/C=C/CNC(=O)c2cc(C)ccc2OCCF)CC1`, in series [1], the Ratio Ki was 1. Moreover, the results for the Ki in series [2] and in series [6] were 18.5 nM and 17.8 nM, respectively. For the same molecule, in series [4], the logP is 3.66.
As for `O=C(NCCCCN1CCN(c2ccccc2OCCF)CC1)c1ccc(-c2ccsc2)cc1`, the Ki came to 20900 nM in series [3] and 246 nM in series [5]. Moreover, the logP in series [4] was determined as 4.67.
`O=C(NCCCCN1CCN(c2ccccc2OCCF)CC1)c1ccc(OCCF)cc1`: the Ki in series [2] was 0.52 nM; in series [3], 4360 nM; in series [5] it was 990 nM; in series [6] it was 15.1 nM. The molecule further returned a logP in series [4] of 3.73.
With `COc1ccccc1N1CCN(CCCCNC(=O)c2ccc(N(C)C)cc2)CC1`, the Ratio Ki in series [1] was 43. Further, the Ki is 0.8 nM in series [2], 1260 nM in series [3], 896 nM in series [5] and 34.4 nM in series [6]. The molecule also returned a logP in series [4] of 3.09.
For `COc1ccccc1N1CCN(C/C=C/CNC(=O)c2ccc(OCCOCCF)cc2)CC1`, in series [1], the Ratio Ki was determined as 3.3. The Ki in series [2] is 18.2 nM; in series [6], 59.2 nM. The same molecule had a logP in series [4] of 3.16.
For `COc1ccccc1N1CCN(C/C=C/CNC(=O)c2cc(I)ccc2OCCF)CC1`, in that order: 1.2, 10.9 nM, 13.2 nM and 4.73.
For `CN(C)c1ccc(C(=O)NC/C=C/CN2CCN(c3ccccc3OCCF)CC2)cc1`, in that order: 9.8, 3.6 nM, 35.2 nM and 3.83.
For `COc1ccccc1N1CCN(C/C=C/CNC(=O)c2cc(Br)ccc2OCCF)CC1`, in that order: 1, 13.6 nM, 13.4 nM and 4.49.
`COc1ccccc1N1CCN(CCCCNC(=O)c2ccc(CCF)cc2)CC1`: the Ki in series [2] is 2.4 nM; in series [3] it was 3540 nM; in series [5], 804 nM; in series [6], 54.5 nM. In addition, in series [4], the logP was 2.94.
On to `COc1ccccc1N1CCN(C/C=C/CNC(=O)c2cc(Br)cc(OC)c2OCCF)CC1`, for which, in series [1], the Ratio Ki was 4.2. Besides, the Ki in series [2] turned out to be 13.8 nM; in series [6], 57.6 nM. Besides, in series [4], the logP is 4.15.
For `COc1ccccc1N1CCN(C/C=C/CNC(=O)c2ccc(CCF)cc2)CC1`, in that order: 5.2, 24.9 nM, 131 nM and 3.43.
For `O=C(NC/C=C/CN1CCN(c2ccccc2OCCF)CC1)c1ccc(OCCF)cc1`, in that order: 4.5, 8.4 nM, 37.9 nM and 3.81.
`O=C(NCCCCN1CCN(c2ccccc2OCCF)CC1)c1ccc(OCCOCCF)cc1`: the Ki in series [2] was 2.5 nM; in series [6] it was 14.2 nM. In addition, in series [4], the logP came to 3.34.
`COc1ccccc1N1CCN(CCCCNC(=O)c2ccc(OCCOCCF)cc2)CC1` showed a Ki in series [2] of 6.2 nM. Also, the logP in series [4] is 3.08.
Regarding `COc1ccccc1N1CCN(CCCCNC(=O)c2ccc(OCCOCCOCCF)cc2)CC1`, the Ratio Ki in series [1] came to 12.2. The Ki in series [2] was 4.2 nM; in series [3], 4870 nM; in series [5] it was 2100 nM; in series [6], 52 nM. Besides, the logP in series [4] turned out to be 2.72.
On to `O=C(NC/C=C/CN1CCN(c2ccccc2OCCF)CC1)c1ccc(OCCOCCF)cc1`, for which, in series [1], the Ratio Ki was determined as 3.3. Also, the Ki in series [2] was found to be 19.6 nM; in series [6], 64.8 nM. The molecule also registered a logP in series [4] of 3.41.
For `COc1ccccc1N1CCN(C/C=C/CNC(=O)c2ccc(OCCF)cc2)CC1`, in that order: 8.9, 6.2 nM, 55.3 nM and 3.55.
Regarding `O=C(NCCCCN1CCN(c2ccccc2OCCF)CC1)c1ccc(CCF)cc1`, the Ratio Ki in series [1] stood at 3.1. In addition, the Ki in series [2] is 6.9 nM; in series [6] it was 21.4 nM. Moreover, the logP in series [4] stood at 3.68.
Turning to `CN(C)c1ccc(C(=O)NCCCCN2CCN(c3ccccc3OCCF)CC2)cc1`, the Ki in series [2] worked out at 0.65 nM; in series [3] it was 1960 nM; in series [5] it was 890 nM; in series [6] it was 15.1 nM. For the same molecule, the logP in series [4] was 3.75.
As to `O=C(NC/C=C/CN1CCN(c2ccccc2OCCF)CC1)c1ccc(CCF)cc1`, the Ratio Ki in series [1] stood at 16.1. The Ki in series [2] stood at 1.1 nM; in series [3] it was 7200 nM; in series [5], 890 nM; in series [6], 17.7 nM. For the same molecule, the logP in series [4] was determined as 3.61.
With `COc1ccccc1N1CCN(CCCCNC(=O)c2ccc(OCCF)cc2)CC1`, in series [1], the Ratio Ki was 25. The Ki in series [2] was 1.1 nM; in series [3], 4780 nM; in series [5], 1400 nM; in series [6], 27.1 nM. This molecule also displayed a logP in series [4] of 3.48.
With `O=C(NCCCCN1CCN(c2ccccc2OCCF)CC1)c1ccc(OCCOCCOCCF)cc1`, the Ratio Ki in series [1] was 6.1. In addition, the Ki in series [2] was found to be 5.2 nM; in series [6] it was 31.7 nM. In addition, the logP in series [4] stood at 2.98.

The Ki is the equilibrium dissociation constant of an inhibitor or competing ligand from its target. A lower Ki goes with higher affinity. What is called logP is a log measure of how a compound divides between an organic and an aqueous phase. A higher logP goes with a more lipophilic compound.

For the origin of these results see ChEMBL document CHEMBL1687933, “Synthesis and pharmacological evaluation of fluorine-containing D₃ dopamine receptor ligands” (J Med Chem, 2011).
